High-throughput results from PubChem.
An excerpt weighted towards active compounds, which were near 1.5% of everything screened.
p97 ATPase inh: blocks human p97 ATPase activity | recombinant p97 ATPase, Kinase-Glo ATP luminescence, 3 h | inhibition, % at 8 µM | actives 0.42% (n = 220,000) | AID 1481; in the data active = inhibition above about 15%;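 note: 0% = DMSO vehicle and 100% = wells lacking enzyme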
PKD1 inh: PKD1 (human) kinase inhibition. Q15139. PKD1 kinase fluorescence polarization assay. inhibition, % (concentration not given with the values). actives 0.056% (n = 200,000). AID 797; in the data active = inhibition above about 50%
PP1 counter: counter-screen for PP5 inhibitors: inhibitors of human PP1-alpha; actives 0.9% (n = 320,000); purified PP1alpha, OMFP fluorescence; AID 2235; inhibition, % at 6.7 µM; P62136;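 active = inhibition above the mean inhibition of all tested compounds plus 3 SD, computed separately for each screening campaign, cut at about 15% in these data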
Target sequence (P62136 whole entry, looked up): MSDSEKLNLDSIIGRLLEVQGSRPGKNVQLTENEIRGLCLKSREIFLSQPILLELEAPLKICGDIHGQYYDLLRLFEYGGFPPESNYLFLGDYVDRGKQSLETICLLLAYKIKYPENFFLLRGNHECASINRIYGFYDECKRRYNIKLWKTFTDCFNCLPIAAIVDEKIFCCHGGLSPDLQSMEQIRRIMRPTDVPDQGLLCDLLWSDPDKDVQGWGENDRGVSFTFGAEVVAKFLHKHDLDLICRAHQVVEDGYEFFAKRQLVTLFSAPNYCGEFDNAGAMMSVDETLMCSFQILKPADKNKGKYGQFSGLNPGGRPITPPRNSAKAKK
Hsp70 act: switches on Hsp70 transcription | HeLa Hsp70 promoter luciferase reporter, luminescence; scaled: vehicle 0, proteasome-inhibitor control 100% | activation, % at 10 µM | actives 0.04% (n = 200,000) | AID 1203;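 active = activation above the mean across all tested compounds plus 3 SD, cutoff set per campaign, cut at about 5.5% in these data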;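 note: 100% = MG132 at 30 µM as the positive control and 0% = DMSO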
RBBP9 inhibitor: blocks human serine hydrolase RBBP9 | recombinant RBBP9, FP-Rh probe fluorescence polarization | inhibition, % at 7.94 µM | actives 0.2% (n = 220,000) | AID 1515;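 active = inhibition above the campaign mean of all tested compounds plus 3 SD, cut at about 14% in these data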;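 note: plate controls were DMSO wells with RBBP9 for no effect and wells lacking RBBP9 protein for full effect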
Target sequence (O75884 whole entry, looked up): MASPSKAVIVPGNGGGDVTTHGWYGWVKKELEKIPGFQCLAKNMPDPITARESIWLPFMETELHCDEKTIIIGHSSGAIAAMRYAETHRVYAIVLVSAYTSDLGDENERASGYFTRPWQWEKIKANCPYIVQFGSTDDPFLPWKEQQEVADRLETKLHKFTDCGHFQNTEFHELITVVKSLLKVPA
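Assay system: recombinant human RBBP9; Reagent: Serine-hydrolase probe FP-Rh, 375 nM pre-mixing; Doses: 7.94 µM single dose, 0.794% DMSO; Incubation: 30 min then 45 min, 25 °C; Detection: fluorescence polarization (mP), excitation 525 nm, emission 598 nm; Evaluation: percent inhibition from mP, scaled between DMSO and no-protein wells.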
PP5 inh: blocks human protein phosphatase 5 activity; AID 1987; purified PP5c, OMFP substrate fluorescence; actives 0.18% (n = 320,000); inhibition, % at 6.7 µM;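 active = inhibition above the campaign's mean inhibition across all tested compounds plus 3 SD, cut at about 9.5% in these data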;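 note: 0% = DMSO only and 100% = 100 µM cantharidin control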
PP1 confirm: human PP1 phosphatase inhibition, confirmation; shares compounds with PP1 counter; purified PP1alpha, OMFP substrate fluorescence; inhibition, % at 6.7 µM; actives 52% (n = 1,900);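 active = mean PP1 inhibition above a set limit taken from the earlier primary screen, cut at about 15% in these data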
PP5 counter: inhibits human PP5 phosphatase in PP1 counter-screen; actives 4% (n = 1,900); purified PP5c, OMFP fluorescence; inhibition, % at 6.7 µM; shares compounds with PP1 counter;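 active = mean PP5 inhibition over triplicate wells above about 9.5% taken from the earlier PP1 screen, limit read from the data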
* marks the source's active call; other numbers are inactive results; / = no result shown.

SMILES | p97 ATPase inh | PKD1 inh | PP1 counter | Hsp70 act | RBBP9 inhibitor | PP5 inh | PP1 confirm | PP5 counter
CC(=O)NC(c1cc(Cl)c2cccnc2c1O)C(C)C (stereo unspecified) | / | / | 1.2 | / | / | 2.5 | / | /
O=C1CC(=C2c3ccccc3-c3ccccc32)C(=O)N1CCCCN1CCN(c2ccccc2)CC1 | -0.2 | -0.8 | 25.7* | -0.1 | 1.2 | -0.5 | 27.8* | -2.7
Clc1ccccc1C(c1ccccc1)(c1ccccc1)n1ccnc1 | 0.7 | -0.3 | 18.3* | 0.4 | -2.9 | 0.8 | 5.5 | -3.5
Cc1cc(N2C(=O)C(O)=C(C(=O)c3ccc(C)o3)C2c2ccc([N+](=O)[O-])cc2)no1 (stereo unspecified) | / | / | 18.3* | / | / | 3.6 | 13.9 | -0.4
CC[C@H](C)[C@@H](C(=O)NCCCCCCCCCCC(=O)N1CCN(C(=O)OC(C)(C)C)CC1)n1cc(CCCCN=C(NC(=O)OC(C)(C)C)NC(=O)OC(C)(C)C)nn1 | / | / | 19.2* | / | / | 5.4 | 30.1* | 1.7
Cc1cccc(-c2cc(C(=O)N/N=C/c3cccnc3)c3ccccc3n2)c1 | / | / | -3.2 | / | / | 4.0 | / | /
COc1ccc([N+](=O)[O-])cc1NC(=O)c1ccc(Br)s1 | -2.1 | -0.1 | 17.7* | -0.6 | 0.0 | -0.4 | 21.1* | -6.2
COc1cccc(C(=O)NCC(=O)N/N=C/c2cccc(OC(=O)c3ccc([N+](=O)[O-])cc3)c2)c1 | 4.8 | -6.4 | 1.8 | -0.2 | -8.1 | -2.1 | / | /
O=C(NCCC1CCCCN1S(=O)(=O)c1cccs1)C(=O)NCc1ccccc1 (stereo unspecified) | / | / | -1.4 | / | / | 0.6 | / | /
CCOc1ccc(NC(=O)CN(C)C(=O)c2cc3c(s2)CCCCC3)cc1OCC | / | / | -1.0 | / | / | 4.7 | / | /
CC(Oc1ccc(F)cc1)C(=O)Nc1nc(-c2ccccn2)cs1 (stereo unspecified) | / | / | 20.8* | / | / | -0.4 | 32.1* | -0.2
Clc1ccc(-c2nnc3sc(-c4ccc(Br)o4)nn23)cc1 | 4.6 | -4.8 | 1.2 | -0.1 | -5.6 | 0.2 | / | /
Cc1cc(N2C(=O)C(O)=C(C(=O)c3ccc(C)o3)C2c2cccc(Oc3ccccc3)c2)no1 (stereo unspecified) | / | / | 29.2* | / | / | 3.9 | 28.6* | -0.5
Cc1cccc2cc(C3CC(c4cccs4)=NN3S(C)(=O)=O)c(Cl)nc12 (stereo unspecified) | 3.9 | / | 0.2 | / | -3.4 | 2.3 | / | /
CCOC(=O)c1c(CSc2ccc(CC)cc2)oc2ccc(O)c(CN(C)C)c12 | / | / | 18.4* | / | / | 1.5 | -3.6 | -3.9
Cc1cc(C)n(-c2nc(Nc3ccccc3C(F)(F)F)nc(-n3nc(C)cc3C)n2)n1 | -2.7 | 8.8 | 29.8* | -0.1 | -5.1 | 5.0 | 17.0* | 2.3
CCC12CN3CCN(CC(C3)/C1=N\NC(=O)c1ccc(F)cc1)C2 | 3.2 | 4.7 | -0.4 | -0.1 | -12.9 | -0.6 | / | /
COc1ccc(C(NC(=O)c2cccnc2)c2cc(Cl)c3cccnc3c2O)cc1OC (stereo unspecified) | -1.8 | -9.8 | 34.4* | -0.4 | -1.4 | 1.1 | 22.5* | -1.9
CSCCC(NC(=O)c1ccc([N+](=O)[O-])cc1Cl)C(=O)OCC(=O)NC(=O)CN1CCCC1=O (stereo unspecified) | / | / | 39.1* | / | / | -0.7 | -1.2 | -2.8
O=C(CSc1nc2ccc(NC(=O)CSc3nnnn3Cc3ccccc3)cc2s1)Nc1ccccc1 | 3.7 | -2.3 | 22.2* | -0.6 | -2.7 | -1.2 | 8.1 | -6.8
COc1ccc(/C=C/C(=O)NC(=S)NNC(=O)c2cnccn2)cc1 | -1.7 | / | 5.4 | / | -8.4 | 0.5 | / | /
Cc1ccc(C(C)C)c(OCc2ccc(C(=O)N/N=C/c3ccc(O)cc3O)cc2)c1 | 7.2 | -7.9 | 25.7* | -0.7 | 0.1 | 1.7 | 34.2* | -2.2
CCn1c(=O)c(C(=O)NNC(=O)c2ccccc2F)c(O)c2ccccc21 | / | / | 8.2 | / | / | 0.8 | / | /
CCCCN(CCCNC(=O)Cn1nc(CC)n2c(cc3sc(C)cc32)c1=O)Cc1ccccc1 | / | / | -2.1 | / | / | 1.6 | / | /
COc1ccccc1NC(=O)Cc1nnc(SCC(=O)NC2CCCC2)n1C | / | / | -5.0 | / | / | -0.9 | / | /
